# Screening data: PubChem, The Scripps Research Institute Molecular Screening Center
# This is a sample that favours compounds with a hit; in the whole collection about 1.8% have one here.
# MC4R antagonist = human MC4R antagonism in cAMP assay; P32245; MC4R-expressing cells, MTII-stimulated cAMP, LANCE TR-FRET; inhibition, % at 6.5 µM; hit rate 0.48% among 360,000;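 active = inhibition above its plate's cutoff, the mean of tested wells on that plate plus 3 SD, cut at about 29% in these data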;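 also: 0% = Melanotan II alone and 100% = Melanotan II plus saturating MCL0020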
#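 Material: human MC4R-expressing U2OS cells. Probe or stimulus: Melanotan II challenge. Dosing: 6.5 µM single dose. Times: 30-min compound, 1-h challenge, 1-h detection, room temperature. Technique: TR-FRET with Eu-cAMP and labeled anti-cAMP, 671 nm. Replication: singlicate.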
# TLR4 MyD88 comp = TLR4-MyD88 interaction inhibition in cells | HeLa CL3-4 TLR4/MyD88 BLA complementation, FRET ratio | O00206+Q99836 | inhibition, % at 8.4 µM | hit rate 0.18% among 200,000 | AID 861; in the data active = inhibition above about 25%;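 also: 0% = vehicle and 100% = reference inhibitor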
# MC4R ag barr = human MC4R agonism via beta-arrestin; hit rate 0.98% among 360,000; AID 540308; P32245; U2OS MC4R beta-arrestin complementation, luminescence; percent of melanotan II response, DMSO zero; activation, % at 8.9 µM;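 active = activation above a per-plate cutoff, the mean activation of sample wells on that plate plus 3 SD, cut at about 8% in these data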
# TLR9-MyD88 inh = inhibitors of human TLR9-MyD88 binding; hit rate 0.21% among 340,000; AID 504734; CHO BLA complementation TLR9-MyD88, CCF4 FRET ratio; inhibition, % at 4.98 µM;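 active = inhibition above the mean over all tested compounds plus 3 SD, cut at about 21% in these data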;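 also: 0% = DMSO only wells and 100% = clavulanate BLA inhibitor control wells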
# Target sequence (Q99836 whole entry, looked up): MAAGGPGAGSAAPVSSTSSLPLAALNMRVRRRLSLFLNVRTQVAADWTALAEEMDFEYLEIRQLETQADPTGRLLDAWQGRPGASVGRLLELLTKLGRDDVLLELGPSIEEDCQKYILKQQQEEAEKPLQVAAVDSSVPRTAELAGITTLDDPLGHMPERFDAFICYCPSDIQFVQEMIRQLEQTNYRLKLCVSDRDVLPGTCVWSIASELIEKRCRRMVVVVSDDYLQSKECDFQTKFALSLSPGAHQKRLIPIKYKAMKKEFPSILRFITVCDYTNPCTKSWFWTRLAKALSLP
# Target sequence (Q9NR96 whole entry, looked up): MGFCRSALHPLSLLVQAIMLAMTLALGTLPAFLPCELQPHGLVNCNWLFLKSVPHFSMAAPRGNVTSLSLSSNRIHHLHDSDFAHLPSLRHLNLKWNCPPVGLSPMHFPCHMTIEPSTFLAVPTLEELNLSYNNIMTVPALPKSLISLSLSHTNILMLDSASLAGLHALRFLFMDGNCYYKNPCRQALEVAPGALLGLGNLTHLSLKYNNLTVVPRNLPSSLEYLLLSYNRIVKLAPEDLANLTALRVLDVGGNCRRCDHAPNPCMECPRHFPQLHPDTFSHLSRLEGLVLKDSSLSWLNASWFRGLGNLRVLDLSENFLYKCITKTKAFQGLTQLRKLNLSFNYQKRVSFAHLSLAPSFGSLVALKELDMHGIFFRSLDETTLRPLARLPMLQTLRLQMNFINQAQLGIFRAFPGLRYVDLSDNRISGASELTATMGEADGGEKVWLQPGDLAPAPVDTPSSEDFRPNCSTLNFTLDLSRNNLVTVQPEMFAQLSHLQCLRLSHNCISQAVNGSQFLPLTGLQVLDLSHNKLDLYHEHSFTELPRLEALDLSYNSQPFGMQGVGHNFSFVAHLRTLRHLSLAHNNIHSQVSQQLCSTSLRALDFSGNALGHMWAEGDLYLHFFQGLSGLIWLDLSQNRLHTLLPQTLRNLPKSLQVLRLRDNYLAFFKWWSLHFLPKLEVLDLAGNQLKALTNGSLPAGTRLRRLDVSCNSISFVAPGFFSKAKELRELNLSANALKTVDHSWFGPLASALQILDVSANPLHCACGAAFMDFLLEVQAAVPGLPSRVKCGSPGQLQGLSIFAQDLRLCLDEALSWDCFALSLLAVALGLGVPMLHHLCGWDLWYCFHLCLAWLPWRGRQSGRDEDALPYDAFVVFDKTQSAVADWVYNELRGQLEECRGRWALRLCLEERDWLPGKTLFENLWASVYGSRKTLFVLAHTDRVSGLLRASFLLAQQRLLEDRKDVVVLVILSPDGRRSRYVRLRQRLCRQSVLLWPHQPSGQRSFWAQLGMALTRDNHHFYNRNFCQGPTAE
# NOD2-RIPK2 inh = inhibitors of human NOD2-RIPK2 interaction. CHO BLA complementation NOD2-RIPK2, CCF4 ratio. O43353. hit rate 0.38% among 360,000. inhibition, % at 4.98 µM. AID 624267; in the data active = inhibition above about 21%;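 also: 0% = vehicle only and 100% = reference blocker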
# MC4R barr conf = human MC4R beta-arrestin agonism confirmation; shares compounds with MC4R ag barr; U2OS MC4R beta-arrestin recruitment, luminescence; scaled DMSO 0%, Melanotan II 100%; activation, % at 8.9 µM; hit rate 31% among 2,400;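 active = mean activation across replicates above the hit cutoff set in the earlier primary screen, cut at about 8% in these data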
# MOR DOR agonist = OPRM1-OPRD1 heterodimer agonism counter-screen | AID 602194 | hit rate 5.8% among 2,400 | U2OS PathHunter beta-arrestin, beta-gal luminescence; percent of deltorphin B response, DMSO zero | shares compounds with MC4R ag barr | activation, % at 9.2 µM;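 active = mean activation across replicates exceeds the hit threshold derived in the earlier primary screen, cut at about 18% in these data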;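 also: 100% = deltorphin B at 0.9 µM final and 0% = DMSO alone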
# * marks the source's active call; other numbers are inactive results; / = not tested or not shown.
SMILES,MC4R antagonist,TLR4 MyD88 comp,MC4R ag barr,TLR9-MyD88 inh,NOD2-RIPK2 inh,MC4R barr conf,MOR DOR agonist
COc1cccc(-c2cc(C(=O)Nc3ccccc3SC)no2)c1,1,-19,7,5,-2,/,/
C(=N\NC1=Nc2cccc3cccc1c23)/c1ccccc1,-8,0,14*,11,14,1,4
C=CCN(CC=C)C(=O)C1CCN(S(=O)(=O)c2ccc(N3CCCC3=O)cc2)CC1,7,/,-2,0,-6,/,/
CCNC(=S)N/N=C/c1c(C)nn(-c2cccc(Cl)c2)c1Cl,9,2,21*,15,3,2,9
Cc1ccc(-c2cc(C(=O)O)c3ccccc3n2)s1,2,/,-2,2,3,/,/
Cc1ccc(NC(=O)c2ccccc2OCC(=O)c2ccc(F)cc2)cc1,2,15,51*,-1,0,18*,8
CC(C)(C)c1ccc(CNc2ccc([N+](=O)[O-])cn2)cc1,8,5,6,-10,5,/,/
CCOc1cc(/C=C2\CCn3c2nc2cc(Cl)ccc2c3=O)ccc1O,11,/,12*,-1,-12,9.2*,2
COc1cc(NC(=O)c2ccc(-c3ccc(Br)cc3)o2)ccc1NC(=O)C(C)C,2,-15,15*,-3,-16,6,4
O=C(Nc1cnn(C23CC4CC(CC(C4)C2)C3)c1)c1cc(-c2ccccc2)on1,0,2,12*,-3,-17,0,2
CCOC(=O)c1c(NC(=S)NC)sc2c1CC(C)(C)SC2,19,-1,1,-3,-7,/,/
CC(=O)c1cn(CC(=O)Nc2ccccc2Cl)c2ccccc12,-3,/,-1,-6,-16,/,/
Cc1nn(Cc2c(F)c(F)c(F)c(F)c2F)c(C)c1NC(=O)c1cccc(COc2ccccc2Cl)c1,9,12,17*,-2,2,6,3
COC(=O)c1sc(NC(=O)/C=C/c2ccc(C)o2)nc1C,-1,9,12*,6,-6,4,1
CCC1CCCCN1C(=O)c1ccc2c(c1)C(=O)N(c1ccc(C)cc1)C2=O (centres undefined),7,/,0,-4,-8,/,/
S=c1nc(-c2ccccc2)[nH]c2ccccc12,5,7,-3,-5,9,/,/
Cc1cc(NC(=O)Cc2csc(-c3ccccc3)n2)ccc1Br,15,3,15*,0,-13,3,7
Cc1ccc(NC(=O)CN2CCCC2c2cccn2C)c(Br)c1 (centres undefined),11,/,-1,-5,-4,/,/
O=C(CSc1ccccc1)Nc1nnc(COc2ccc(Cl)cc2)s1,-2,-4,18*,-12,-1,3,7
CCOC(=O)c1cc(-c2ccccc2)sc1NC(=O)CSc1nnc(N)s1,23,-12,11*,2,2,3,7
CCc1nonc1NC(=O)c1oc2cc(C)c(C)cc2c1C,1,/,12*,2,-5,2,6
CCOC(=O)C1(C)Oc2ccccc2C(C(=O)OC)=C1C(=O)OC (centres undefined),3,/,-2,0,2,/,/
C/C(=N/OCO/N=C(\C)c1ccccc1F)c1ccccc1F,2,1,9.6*,-5,-5,-1,4
COc1cc(Cn2c(-c3nonc3N)nc3ccccc32)ccc1C,-25,-8,10*,1,0,-4,4
CCCNC(=O)c1ccc(CN2CCOCC2)cc1,-3,-8,-2,-11,2,/,/
SMILES,MC4R antagonist,TLR4 MyD88 comp,MC4R ag barr,TLR9-MyD88 inh,NOD2-RIPK2 inh,MC4R barr conf,MOR DOR agonist
O=C(Nc1cccc(C(F)(F)F)c1)c1cc(-c2ccc(F)cc2)on1,5,-4,16*,7,-4,6,4
CC(=O)N[C@@H](Cc1c[nH]c2ccccc12)C(=O)NC1CC1,5,/,-3,3,-1,/,/
COc1ccc(NC2=Nc3cccc4cccc2c34)cc1OC,-4,-5,-2,-1,-2,/,/
COc1ccc2c(c1)CCc1c(C(=O)Nc3ccn(Cc4ccc(C)cc4)n3)noc1-2,-13,7,30*,-11,-12,37*,8
COc1ccc(/C=N/NC(=O)Nc2cccc3nsnc23)cc1OC,1,-5,11*,0,-1,1,12
O=C(Cn1cnc2c(NCc3ccccc3)ncnc21)NCCCN1CCCC1=O,6,/,-1,-11,-3,/,/
O=C(COC(=O)c1ccccc1NC(=O)c1ccco1)NCCC1=CCCCC1,-1,-3,14*,-5,7,2,4
COc1cccc(-c2ccc(C#N)c(OC(=O)c3ccc(Cl)cc3)n2)c1,12,-1,-2,-2,-3,/,/
COc1cc(OC)cc(-c2c(Sc3ccccc3)c3cc(-c4ccc5c(c4)OCCO5)ccc3n2C)c1,/,/,/,/,-19,/,/
CC(C)(c1ccccc1)c1ccc(OCC(O)CNC2CCN(Cc3ccccc3)CC2)cc1 (centres undefined),7,-1,25*,11,14,5,19*
C=Cn1ccnc1CC(O)c1ccc(OC)cc1 (centres undefined),6,/,0,-5,-10,/,/
C=CCNc1nc(C(F)(F)F)nc2c1nnn2Cc1ccccc1Cl,-8,/,12*,6,-8,3,6
COc1ccccc1N1CCN(CC(=O)Nc2ccccc2C(=O)NCCc2ccccc2)CC1,-23,/,-3,6,1,/,/
CC(C)=C[C@H]1C[C@H](C)[C@H]2CC[C@H](C)c3c(O)c(O[C@H]4OC[C@H](O)[C@@H](O)[C@@H]4O)c(C)c1c32,-5,/,12*,/,-5,4,2
Cc1cccc(NC(=S)NC(C)CCc2ccccc2)c1 (centres undefined),0,-3,21*,9,7,2,8
O=C(CCCOc1ccc(Cl)cc1Cl)N/N=C/c1ccc(Cl)cc1,4,4,9.8*,5,-10,8,2
N=c1c2ccccc2nc2n1CCCCCCCCCCC2,6,/,1,-3,-7,/,/
Cc1ccc(C)c(NC(=O)c2cc[n+](C)cc2)c1,-3,/,-1,4,-11,/,/
COc1ccc(CNC(=O)C(c2ccncc2)N(C(=O)Cc2cccs2)c2ccccc2)cc1 (centres undefined),-1,13,-1,1,-14,/,/
N#Cc1ccccc1OCC(=O)N(C1CCCCC1)C1CCS(=O)(=O)C1 (centres undefined),-10,/,-2,-16,-15,/,/
O=C(CN1CCN(C(=O)C2CCCO2)CC1)Nc1ccc(Br)cc1 (centres undefined),7,/,-2,-7,-17,/,/
